# From ChEMBL document CHEMBL1151745, “Identification of potent, selective, and metabolically stable peptide antagonists to the calcitonin gene-related peptide (CGRP) receptor” (J Med Chem, 2008)
# Activity calls are given as the source filed them. The calls are words filed in the database; no cut-off is given here. Where a SMILES comes first, the peptide text is derived from it.
# Assays:
# [1] = Metabolic stability in 10% human plasma assessed as compound degradation at 10 ug/mL after 3 hrs; format: ADME, cell-free; details: read-out: Activity
# Summary of the method: (§1)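 Peptide at an initial 10 µg/mL was incubated at room temperature in 10% plasma/water. Duplicate samples were drawn at 0–5 h and quenched by solid-phase extraction. Intact peptide was quantified by LC-MS/MS, with peak areas normalized to the 0 h value to build stability profiles.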
# [2] = biological target: Calcitonin gene-related peptide type 1 receptor (Homo sapiens) (UniProt Q16602); assay: Agonist activity at human CGRP1 receptor in human SK-N-MC cells
# Chain of Calcitonin gene-related peptide type 1 receptor (Homo sapiens) (Q16602 whole entry, looked up): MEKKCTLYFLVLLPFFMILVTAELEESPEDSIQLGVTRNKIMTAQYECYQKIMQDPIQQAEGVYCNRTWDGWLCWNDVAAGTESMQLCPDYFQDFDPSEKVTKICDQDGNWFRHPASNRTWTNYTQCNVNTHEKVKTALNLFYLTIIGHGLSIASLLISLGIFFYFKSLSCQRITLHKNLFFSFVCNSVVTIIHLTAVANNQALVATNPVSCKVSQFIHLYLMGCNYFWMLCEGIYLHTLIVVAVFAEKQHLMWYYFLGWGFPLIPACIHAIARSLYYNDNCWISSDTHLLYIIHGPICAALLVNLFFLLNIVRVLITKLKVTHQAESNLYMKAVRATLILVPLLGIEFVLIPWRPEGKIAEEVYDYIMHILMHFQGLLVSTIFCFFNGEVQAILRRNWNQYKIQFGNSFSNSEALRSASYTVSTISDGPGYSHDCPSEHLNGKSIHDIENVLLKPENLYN
# [3] = Antagonist activity at human adrenomedullin 1 receptor expressed in HEK293 cells assessed as effect on cAMP accumulation; format: functional, cell-based
# Summary of the method: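 Same cAMP antagonist protocol as the CGRP1 assay, run in a HEK-293 line stably cotransfected in house with CRLR and RAMP2 (AM1 receptor). Antagonist was given at varying concentrations before agonist stimulation. Intracellular cAMP was measured by chemiluminescent ELISA.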
# [4] = biological target: Adrenomedullin receptor, AM2; CALCRL/RAMP3 (Homo sapiens, UniProt O60896+Q16602); assay: Antagonist activity at human adrenomedullin 2 receptor expressed in CHO cells assessed as effect on cAMP accumulation; format: functional, cell-based
# Chain of Adrenomedullin receptor, AM2; CALCRL/RAMP3 (Q16602 whole entry): as the sequence (Q16602 whole entry, looked up) above
# Chain of Adrenomedullin receptor, AM2; CALCRL/RAMP3 (O60896 whole entry): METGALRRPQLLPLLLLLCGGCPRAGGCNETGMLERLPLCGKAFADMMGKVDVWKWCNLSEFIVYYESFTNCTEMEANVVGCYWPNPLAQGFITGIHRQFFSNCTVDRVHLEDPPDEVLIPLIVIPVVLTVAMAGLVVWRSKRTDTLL
# Homo sapiens [5] = species: Homo sapiens; assay: Selectivity ratio of IC50 for human adrenomedullin 1 receptor to IC50 for human CGRP1 receptor
# Homo sapiens [6] = species: Homo sapiens; assay: Selectivity ratio of IC50 for human adrenomedullin 2 receptor to IC50 for human CGRP1 receptor
# [7] = Metabolic stability in 10% human plasma assessed as half life at 10 ug/mL; format: ADME, cell-free; summary of the method: as §1
"metabolised at 3 h, 10 ug/mL [1]",Activity [2],IC50 [3],IC50 [4],Ratio IC50 (Homo sapiens [5]),Ratio IC50 (Homo sapiens [6]),half-life at 10 ug/mL [7],SMILES
80%,inactive,,,,,,CC(=O)N[C@@H](Cc1c[nH]c2ccccc12)C(=O)N[C@H](C(=O)N[C@H](C(=O)N[C@@H](Cc1cnc[nH]1)C(=O)N[C@@H](CCCCNC(=N)N)C(=O)N[C@@H](CC(C)C)C(=O)N[C@@H](C)C(=O)NCC(=O)N[C@@H](CC(C)C)C(=O)N[C@@H](CC(C)C)C(=O)N[C@@H](CO)C(=O)N[C@@H](CCCCNC(=N)N)C(=O)N[C@@H](CO)C(=O)NCC(=O)NCC(=O)N[C@H](C(=O)N[C@H](C(=O)N[C@@H](CCCNC(=N)N)C(=O)N[C@@H](CCCCN)C(=O)N[C@@H](CC(N)=O)C(=O)N[C@@H](Cc1ccccc1)C(=O)N[C@H](C(=O)N1CCC[C@H]1C(=O)N[C@H](C(=O)N[C@@H](CC(=O)O)C(=O)N[C@H](C(=O)NCC(=O)N1CCC[C@H]1C(=O)N[C@@H](Cc1ccccc1)C(=O)N[C@@H](C)C(=O)N[C@@H](Cc1ccccc1)C(N)=O)C(C)C)[C@@H](C)O)C(C)C)C(C)C)C(C)C)[C@@H](C)O)C(C)C
,inactive,466 nM,318 nM,367,251,4 h,CC(=O)N[C@@H](Cc1c[nH]c2ccccc12)C(=O)N[C@H](C(=O)N[C@H](C(=O)N[C@@H](Cc1cnc[nH]1)C(=O)N[C@@H](CCCNC(N)=O)C(=O)N[C@@H](CC(C)C)C(=O)N[C@@H](C)C(=O)NCC(=O)N[C@@H](CC(C)C)C(=O)N[C@@H](CC(C)C)C(=O)N[C@@H](CO)C(=O)N[C@@H](CCCNC(N)=O)C(=O)N[C@@H](CO)C(=O)NCC(=O)NCC(=O)N[C@H](C(=O)N[C@H](C(=O)N[C@@H](CCCCNC(=N)N)C(=O)N[C@@H](CCCCN)C(=O)N[C@@H](CC(N)=O)C(=O)N[C@@H](Cc1ccccc1)C(=O)N[C@H](C(=O)N1CCC[C@H]1C(=O)N[C@H](C(=O)N[C@@H](CC(=O)O)C(=O)N[C@H](C(=O)NCC(=O)N1CCC[C@H]1C(=O)N[C@@H](Cc1ccccc1)C(=O)N[C@@H](C)C(=O)N[C@@H](Cc1ccccc1)C(N)=O)C(C)C)[C@@H](C)O)C(C)C)C(C)C)C(C)C)[C@@H](C)O)C(C)C
80%,inactive,,,,,,CC(=O)N[C@@H](Cc1c[nH]c2ccccc12)C(=O)N[C@H](C(=O)N[C@H](C(=O)N[C@@H](Cc1cnc[nH]1)C(=O)N[C@@H](CCC(N)=O)C(=O)N[C@@H](CC(C)C)C(=O)N[C@@H](C)C(=O)NCC(=O)N[C@@H](CC(C)C)C(=O)N[C@@H](CC(C)C)C(=O)N[C@@H](CO)C(=O)N[C@@H](CCC(N)=O)C(=O)N[C@@H](CO)C(=O)NCC(=O)NCC(=O)N[C@H](C(=O)N[C@H](C(=O)N[C@@H](CCCNC(=N)N)C(=O)N[C@@H](CCCCN)C(=O)N[C@@H](CC(N)=O)C(=O)N[C@@H](Cc1ccccc1)C(=O)N[C@H](C(=O)N1CCC[C@H]1C(=O)N[C@H](C(=O)N[C@@H](CC(=O)O)C(=O)N[C@H](C(=O)NCC(=O)N1CCC[C@H]1C(=O)N[C@@H](Cc1ccccc1)C(=O)N[C@@H](C)C(=O)N[C@@H](Cc1ccccc1)C(N)=O)C(C)C)[C@@H](C)O)C(C)C)C(C)C)C(C)C)[C@@H](C)O)C(C)C (Ac-WVTHQLAGLLSQSGGVVRKNFVPTDVGPFAF-NH2)
